Source: PubChem
The list is not random: actives were taken first. Their share in the collection is about 29%.
CYP2C9 inh: inhibitors of human CYP2C9. CYP2C9 Supersomes, luciferin-H conversion, luminescence. inhibition, % at 5 µM. hit rate 20% among 96,000. P11712;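 active = blocking of liver enzyme CYP2C9 beyond about 50% at 5 µM, limit read from the data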
Target sequence (P11712 whole entry, looked up): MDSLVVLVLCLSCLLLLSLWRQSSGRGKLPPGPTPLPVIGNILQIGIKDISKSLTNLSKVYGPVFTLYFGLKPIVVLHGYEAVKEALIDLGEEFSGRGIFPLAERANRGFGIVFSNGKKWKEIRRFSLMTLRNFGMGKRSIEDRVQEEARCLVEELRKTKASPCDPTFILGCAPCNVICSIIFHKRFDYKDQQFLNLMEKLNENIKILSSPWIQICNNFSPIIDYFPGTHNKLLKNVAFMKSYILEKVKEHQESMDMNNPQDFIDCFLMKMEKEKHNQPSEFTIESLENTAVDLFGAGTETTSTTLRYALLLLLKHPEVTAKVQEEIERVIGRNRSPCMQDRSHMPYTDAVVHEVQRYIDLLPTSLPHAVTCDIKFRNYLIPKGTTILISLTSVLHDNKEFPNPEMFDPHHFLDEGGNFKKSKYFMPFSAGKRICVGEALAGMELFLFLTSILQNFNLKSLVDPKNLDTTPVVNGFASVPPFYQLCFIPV
CYP2C9 act: activators of human CYP2C9; P11712; recombinant CYP2C9, luciferin-H conversion, luminescence; hits give high values; factor 1 = untreated enzyme, 0 = blocked; activation factor at 5 µM; hit rate 1.4% among 96,000; AID 1024;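 active = activation factor of 2 or more for CYP2C9 at a 5 µM dose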;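 note: 0 = sulfaphenazole-blocked wells and 1 = vehicle-only wells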
E coli WT exp: blocks growth of wild type E. coli BW25113; OD600 absorbance; hit rate 0.15% among 98,000; growth inhibition, % at 100 µM;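 active = growth inhibition above about 50% at one test dose, limit read from the data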;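 note: growth measured after 20 h incubation at 37 °C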
tolC growth inh: growth inhibitors of E. coli BW25113 tolC mutant | OD615 | growth inhibition, % at 10 µM (by protocol) | hit rate 2.2% among 65,000 | AID 573;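 active = growth inhibition at or above a cutoff equal to the mean over every tested compound plus 3 SD, cut at about 60% in these data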;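 note: growth measured after 20 h incubation at 37 °C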
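Test system: tolC-deleted E. coli BW25113; medium: LB with kanamycin 50 µg/mL; compound: single-point testing at 10 µM; incubation: 20 h compound exposure of bacteria at 37 °C; signal: OD at 615 nm; evaluation: growth inhibition in percent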
CYP2C19 act: cytochrome P450 2C19 (human) activation; recombinant CYP2C19, luciferin-H EGE luminescence; hits give high values; 0 = fully inhibited enzyme, 1 = untreated enzyme; activation factor at 5 µM; 96,000 tested, under 10 active; AID 1025;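 active = activation factor of at least 2 at 5 µM in the primary screen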;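 note: 0 = wells with 2.5 mM tranylcypromine and 1 = vehicle-only wells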
CYP2C19 inh: inhibitors of human CYP2C19; hit rate 21% among 96,000; CYP2C19 Supersomes, luciferin-H EGE luminescence, 30 min; inhibition, % at 5 µM; AID 778; P33261;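 active = CYP2C19 inhibition above a set limit at 5 µM in the primary screen, cut at about 50% in these data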;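 note: plate controls were negative control wells for no effect and 2.5 mM tranylcypromine positive control for full effect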
* hit, by the source's call; nt = no result given.

SMILES | CYP2C9 inh | CYP2C9 act | E coli WT exp | tolC growth inh | CYP2C19 act | CYP2C19 inh
CCN(CC)C(=S)Sc1c(-c2ccccc2)c2cc(Cl)ccc2[nH]c1=O | 8 | 0.9 | -12 | nt | 1.2 | -16
CN(Cc1ccccc1)S(=O)(=O)c1ccc2c(c1)n(C)c(=O)n2C | 4 | 1 | -1 | -1 | 0.3 | 65*
COc1ccc(C(=O)N(CN2CCCC2=O)c2nccs2)cc1OC | 9 | 0.9 | 4 | -5 | 1 | 1
Cc1cc(=O)n2nc(N3CCC(C(=O)NC4CCCc5ccccc54)CC3)sc2n1 (stereo not given) | 21 | 0.8 | -1 | -1 | 0.8 | 15
CN(C)C(=O)c1cc(F)ccc1Sc1cc(Cl)ccc1Cl | 50 | 0.5 | 12 | nt | 0 | 98*
CCC1(CC)Cc2ccccc2C(Nc2c(C)n(C)n(-c3ccccc3)c2=O)=N1 | 14 | 0.9 | 1 | nt | 0.9 | 9
OCC#CCSc1nnc(-c2ccccc2Br)o1 | -16 | 1.2 | 1 | 0 | 0.7 | 31
CCCSC1=C(C#N)C(c2cccnc2)C(C(=O)OCC)=C(c2ccccc2)N1 (stereo not given) | 62* | 0.4 | -11 | nt | 0.5 | 49
C=CCn1c(SCc2c(C)noc2C)nc2cc(C(=O)O)ccc2c1=O | nt | nt | 5 | 11 | nt | nt
CCC(c1nnnn1CCC(C)C)N1CCC(C(N)=O)CC1 (stereo not given) | -7 | 1.1 | 0 | -5 | 1.2 | -18
COc1ccc(C(=O)Nc2ccc(Cl)cc2C(=O)NCc2ccco2)cc1OC | 63* | 0.4 | -2 | 2 | 0.7 | 29
O=C1CC(C2CCCO2)C(=O)N1c1cccc(Cl)c1 (stereo not given) | -17 | 1.2 | -5 | -4 | 1 | -3
CN1c2ccccc2C(C)(C)C12C=Cc1cc(O)ccc1O2 (stereo not given) | 61* | 0.4 | 6 | 7 | 0.2 | 76*
COCCn1c(C)cc(C(=O)CSc2ncn[nH]2)c1C | -83 | 1.8 | 4 | -26 | 0.6 | 45
CCOC(=O)Cc1cnc(NC(=O)c2ccccc2)s1 | 84* | 0.2 | -4 | -9 | 0.1 | 94*
COc1ccc(OC)c(NC(=O)Cc2coc3ccc(C)cc23)c1 | 44 | 0.6 | 3 | 39 | 0.5 | 53*
Cc1cc(C)n(CC(O)Cn2c(C)c(C)c3ccccc32)n1 (stereo not given) | 71* | 0.3 | 0 | nt | 0.7 | 32
C/C(CCc1ccc2c(c1)OCO2)=N\N=C(/N)SC1CC(=O)N(c2ccccc2F)C1=O (stereo not given) | 74* | 0.3 | -1 | nt | 0.8 | 21
O=C(Nc1ccccc1)c1cccc(S(=O)(=O)N2CCCCC2)c1 | 48 | 0.5 | 1 | nt | 0.4 | 58*
Cc1ccc(Cn2nnc3c(=O)[nH]c(C4CCN(C(=O)c5cccs5)CC4)nc32)cc1 | 72* | 0.3 | 1 | 14 | 0.5 | 45
CCOc1cc(-c2c(C#N)c(N)nc3c2CCCC3)ccc1O | 36 | 0.6 | -2 | 19 | 0.4 | 61*
Cc1ccc(C2CC(c3cccc(Br)c3)Nc3nnnn32)cc1 (stereo not given) | 35 | 0.7 | -9 | 67* | 0.5 | 51*
COc1cc(S(=O)(=O)NC(C)C)ccc1Cl | -154 | 2.5* | -2 | nt | 0.5 | 53*
Cc1ccc(C(NC(=O)NCCCN2CCOCC2)=C(Cl)Cl)cc1F | 19 | 0.8 | 8 | nt | 0.9 | 13
Cc1ccc(SCC(=O)NC(=O)NCc2ccco2)cc1C | 46 | 0.5 | -4 | nt | 0.7 | 28
SMILES | CYP2C9 inh | CYP2C9 act | E coli WT exp | tolC growth inh | CYP2C19 act | CYP2C19 inh
CC(C)c1nnc(SCC(=O)NCCC2=CCCCC2)n1N | 60* | 0.4 | -5 | nt | 0.8 | 17
Cc1cccc2cc(C(c3nnnn3Cc3ccccc3)N3CCN(C)CC3)c(=O)[nH]c12 (stereo not given) | 2 | 1 | nt | -20 | 1 | 2
COc1ccc(CCNS(=O)(=O)c2cn(C)c(=O)n(C)c2=O)cc1 | 5 | 1 | -11 | nt | 0.7 | 29
COc1c(S(=O)(=O)NCCN2CCOCC2)ccc(Cl)c1Cl | -83 | 1.8 | 3 | nt | 0.2 | 80*
Cc1cc(C)c(S(=O)(=O)NCc2cn3c(C)csc3n2)cc1C | -18 | 1.2 | 1 | -8 | 0.8 | 18
Cn1cc(S(=O)(=O)CC(=O)Nc2ccc3c(c2)OCO3)c2ccccc21 | nt | nt | nt | 3 | nt | nt
CCCCn1c(-c2csc3c2CCCC3)n[nH]c1=S | 89* | 0.1 | 17 | nt | 0.3 | 70*
CN(C)CCCN1C(=O)C(=O)/C(=C(/O)c2ccc3c(c2)OCO3)C1c1cccnc1 (stereo not given) | nt | nt | nt | 1 | nt | nt
COCCn1c(CN2CCN(c3ccccc3F)CC2)nc2c1c(=O)n(C)c(=O)n2C | nt | nt | nt | -14 | nt | nt
CO/N=C/NC(=O)c1c(OC)ccnc1Oc1ccc(Cl)cc1 | 24 | 0.8 | 2 | nt | 0.8 | 19
Cn1c(=O)cc(SCC(=O)N2CCCC2)c2ccccc21 | -22 | 1.2 | 3 | -20 | 1.1 | -5
COc1ccc(NC(=O)C2CCN(S(=O)(=O)c3cccc4cccnc34)CC2)cc1 | -53 | 1.5 | 3 | -18 | 0.9 | 9
CCCCOc1ccc(S(=O)(=O)N2CCCCCC2)cc1 | 94* | 0.1 | 9 | 62* | 0.1 | 93*
CCOC(=O)c1c(NC(=O)c2noc3c2CCCC3)sc2c1CCCC2 | nt | nt | nt | -19 | nt | nt
CC1CCCCN1c1nnc(NC(=O)Cn2c(=O)oc3ccccc32)s1 (stereo not given) | 57* | 0.4 | 2 | 18 | 1.1 | -7
CCCCC(c1nnnn1Cc1ccco1)N1CCN(c2nc3ccccc3s2)CC1 (stereo not given) | 91* | 0.1 | -5 | 39 | 0.1 | 95*
CC12CC(NC(=O)N1c1cccc(C(=O)N3CCN(c4ccccc4)CC3)c1)c1ccccc1O2 (stereo not given) | 53* | 0.5 | 6 | 15 | 0.4 | 58*
CCC(C)N1CC23C=CC(O2)C(C(=O)OCc2ccccc2)C3C1=O (stereo not given) | 47 | 0.5 | -3 | -18 | 1.1 | -5
CCC(=O)Nc1cccc(C(=O)OCC(=O)c2ccccc2Cl)c1 | -236 | 3.4* | 4 | nt | 0.7 | 27
CCOC(=O)C1CCN(c2nc(-c3ccccc3)nc3c2oc2ccccc23)CC1 | 21 | 0.8 | -19 | -9 | 1.1 | -7
O=C(c1cnc2n(c1=O)CCS2)N1CCN(C(c2ccccc2)c2ccc(Cl)cc2)CC1 (stereo not given) | 44 | 0.6 | 0 | 25 | 0.4 | 62*
Cc1noc(C)c1C(=O)OCC(=O)c1ccc[nH]1 | 85* | 0.2 | 5 | -3 | 0.5 | 48
Nc1c(C(=O)NCc2ccco2)c2nc3ccccc3nc2n1CCc1ccc(F)cc1 | 58* | 0.4 | -2 | nt | 0.6 | 43
